Source: PubChem BioAssay
ANO1 block = blocks the mouse calcium-activated chloride channel TMEM16A; Q8BHY3; HEK293 TMEM16A/YFP iodide influx fluorescence, ionomycin; normalized B-score (activity score, 25-100; higher = stronger inhibition) at 10 µM; 310,000 compounds, 1.2% hits;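 active means ratio plate-corrected score three or more library SD toward inhibition, starting fluorescence score within five deviations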;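 further: score derived from kinetic fluorescence span divided by baseline fluorescence per well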
MIN6 prolif = MIN6 beta-cell proliferation induction; MIN6 cells proliferation, ATPlite luminescence, 48 h; cells starved in 0.2% serum; 100% = growth in 10% serum; proliferation, % at 10 µM; 330,000 compounds, 0.29% hits; AID 2380;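 active means compounds whose signal lies at least 3.5 SD above the mean of all wells on their plate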;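 further: 0% = DMSO-treated cells in low-serum medium and 100% = 10% serum control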
ANO1 activ = activates or potentiates the mouse TMEM16A chloride channel; HEK293 TMEM16A/YFP-H148Q/I152L, iodide quench fluorescence; hits give low values; B-score at 10 µM; 340,000 compounds, 0.3% hits;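 active means fluorescence-ratio B-score plate-corrected deviation score at least 3 library SD below zero, with starting fluorescence score within 5 deviations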;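 further: channel opened by trigger with iodide after compound preincubation; score built on the fluorescence ratio of max minus min over baseline; more negative score means more quench and so TMEM16A activation or potentiation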
MC4R barr agon = agonists of human melanocortin 4 receptor (MC4R) beta-arrestin; P32245; U2OS MC4R beta-arrestin complementation, luminescence; percent of melanotan II response, DMSO zero; activation, % at 8.9 µM; 360,000 compounds, 0.98% hits; AID 540308;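 active means activation above a per-plate cutoff, the mean activation of sample wells on that plate plus 3 SD, cut at about 8% in these data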
MC4R antagonist = blocks human MC4R cAMP signaling | P32245 | MC4R-expressing cells, MTII-stimulated cAMP, LANCE TR-FRET | 360,000 compounds, 0.48% hits | inhibition, % at 6.5 µM;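 active means inhibition above its plate's cutoff, the mean of tested wells on that plate plus 3 SD, cut at about 29% in these data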;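 further: 0% = Melanotan II alone and 100% = Melanotan II plus saturating MCL0020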
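Material – human MC4R-expressing U2OS cells · Repeats – no replicates · Detection – TR-FRET with Eu-cAMP and labeled anti-cAMP, 671 nm · Times – compound 30 min, challenge 1 h, detection 1 h · Compound – single nominal compound dose of 6.5 µM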
HTR2A ag = agonists of mouse serotonin 5-HT2A receptor (HTR2A); P35363; 360,000 compounds, 0.66% hits; AID 624169; activation, % at 7.6 µM; CHO-K1 mHTR2A beta-arrestin complementation, luminescence; percent of 30 µM serotonin response;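 active means activation above a run cutoff, the mean activation of all tested compounds plus 3 SD, cut at about 14% in these data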;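 further: 0% = plate median of compound wells and 100% = 30 µM serotonin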
Active calls of the source: *; i = inactive; x = not tested or not shown. In the library only some 3.4% were active in any assay of this set; here they are far more common.

SMILES	ANO1 block	MIN6 prolif	ANO1 activ	MC4R barr agon	MC4R antagonist	HTR2A ag
CCOC(=O)N1CCc2c(sc(NC(=O)c3ccc(Cl)s3)c2C(N)=O)C1	100*	-8.3	x	x	x	x
O=C(NCc1cc(Cl)cc(Cl)c1)c1ccc2nc([C@H]3C[C@H](O)[C@@H](CO)O3)[nH]c2c1	x	x	x	-0.5	-0.9	-2.4
FC(F)(F)c1cc(CCN2CCNC[C@@H]2CC2CCCCC2)cc(C(F)(F)F)c1	x	-6.2	i	8.7*	1.0	5.1
COc1cccc(CNC(=O)CN2C(=O)COc3ccc(S(=O)(=O)N4CCC(C)CC4)cc32)c1	i	1.9	i	-1.2	2.5	-3.7
COc1cc(C)ccc1S(=O)(=O)NC(=O)C1(C)CCN1C(=O)Cc1ccc(C(C)(C)C)cc1 (stereo unspecified)	x	x	x	-1.0	-3.9	-0.3
Cc1ccc(S(=O)(=O)n2nccc2-c2c(-c3ccc(Cl)cc3)noc2C)cc1	i	-4.2	-4.86*	0.5	6.7	-0.9
NS(=O)(=O)c1ccc(-c2ccc(/C=C3\SC(=S)N(C4CCS(=O)(=O)C4)C3=O)o2)cc1 (stereo unspecified)	i	-2.4	-4.96*	-1.6	4.5	-2.5
O=C(Nc1cc(NC(=O)c2ccccc2F)ccc1Cl)c1ccccc1	i	-1.9	x	0.0	11.9	6.5
O=C(CSCCc1ccccn1)Nc1cccnc1Cl	25*	-2.3	i	-0.4	6.9	6.0
CCc1ccc(S(=O)(=O)/N=C2/C=C(Sc3ncn[nH]3)C(=O)c3ccccc32)cc1	i	x	i	-1.0	60.0*	6.5
CCOC(=O)N1CCC(Nc2c(OCC)c(=O)c2=O)CC1	i	-0.2	i	-0.1	0.6	-1.1
Cc1cc(NC(=O)CSc2nc(C(C)C)nc3sc4c(c23)CCCC4)no1	i	-4.5	i	8.5*	13.6	5.3
Cc1ccc(S(=O)(=O)N2CCN(C(=O)COC(=O)c3ccccc3Cl)CC2)c(C)c1	x	2.2	i	2.1	2.7	16.6*
CCOC(=O)c1sc2nc(OCc3cccnc3)cc(C)c2c1N	x	x	x	x	x	-0.7
O=C(CCc1nc(-c2ccccc2F)no1)Nc1ccc(Oc2ccccc2)cc1	100*	-4.1	i	0.1	-14.8	0.3
COc1cc(NC(=O)c2cc(-c3cccnc3)nc3ccc(Br)cc23)cc(OC)c1	i	-5.7	i	8.2*	3.1	-1.6
O=C(CSc1nnc(COc2ccc(Cl)cc2Cl)o1)Nc1ccccn1	i	-1.2	i	8.9*	5.8	6.9
COC(=O)CSc1nnc(-c2ccccc2OC)o1	i	-0.8	i	-1.0	5.3	7.8
COc1ccc(NC(=O)c2cc(-c3ccncc3)nc3ccc(Br)cc23)cc1OC	100*	-6.5	i	-0.5	6.7	-9.8
Cc1ccccc1NS(=O)(=O)c1cc(C(=O)NCCC2=CCCCC2)ccc1C	i	-3.8	i	-0.2	14.8	-5.2
CCc1ccc(S(=O)(=O)/N=C2\C=C(Nc3cccc(C(=O)O)c3)C(=O)c3ccccc32)cc1	25*	-3.3	i	-3.0	-11.6	-5.3
COc1ccccc1CNc1nc(NCc2ccc3occc3c2)c2sccc2n1	x	x	x	-0.4	-8.3	-13.1
COc1ccc(C2(c3ccc(OC)cc3)NC(=O)N(CC(=O)N(C)C3CCC(C)CC3)C2=O)cc1 (stereo unspecified)	x	-4.1	i	2.7	-2.1	-2.4
O=C1NC(Cc2ccccc2)c2nc3cc(Cl)ccc3c(=O)n2-c2ncccc21 (stereo unspecified)	x	x	x	1.2	16.9	-0.2
CCOC(=O)C1=C(C)N(CCCCCC(=O)O)C(=O)NC1c1cccc([N+](=O)[O-])c1 (stereo unspecified)	i	-1.2	i	-0.6	1.6	1.6
SMILES	ANO1 block	MIN6 prolif	ANO1 activ	MC4R barr agon	MC4R antagonist	HTR2A ag
C[C@H](CO)N1C[C@H](C)[C@H](CN(C)Cc2ccc(Oc3ccccc3)cc2)Oc2cc(Br)ccc2S1(=O)=O	x	x	x	-0.2	4.0	2.5
O=C1Nc2ccccc2C1(c1ccccc1)c1ccccc1	i	-3.9	i	36.9*	-0.8	-0.6
C=CCc1ccccc1OCC(O)CN1CCN(c2ccc(OC)cc2)CC1 (stereo unspecified)	i	-0.8	i	8.7*	22.2	-5.4
Cc1c(C#N)c(NC(=O)c2cccc(Cl)c2)n(Cc2ccccc2)c1C	i	-0.7	i	0.4	4.6	-3.1
Cc1nc(-[n+]2nc(-c3ccncc3)nn2-c2ccccc2)sc1C	x	x	x	x	x	-4.2
CCCCn1c(N)c(N(CCOC)C(=O)CN(C)CC(=O)Nc2ccc(Cl)c(Cl)c2)c(=O)[nH]c1=O	x	-0.4	i	0.1	2.7	4.5
Cc1onc(-c2ccccc2Cl)c1C(=O)Nc1nnc(-c2cccc([N+](=O)[O-])c2)s1	100*	2.4	i	1.5	1.1	7.0
CN(CCc1ccccc1)C(=O)c1ccc(NC(=O)Cc2cccc(NC(=O)C3CCN(C(=O)c4ccccc4)CC3)c2)cc1	x	x	x	0.2	5.5	-6.2
CC(=O)c1cccc(NC(=S)NC(=O)c2ccc(C)cc2)c1	i	-5.9	i	0.4	20.3	1.5
CCOc1cc(CNCc2ccccc2)ccc1OCc1ccc(Cl)cc1	100*	-6.3	i	7.8	-5.6	0.2
COC(=O)c1c(C)[nH]c(C(=O)CSc2nnnn2-c2ccccc2)c1C	i	-1.6	i	2.9	3.1	-0.7
Cc1ccc2nc(SCC(=O)NC3CC3)[nH]c2c1	i	-0.2	i	-1.1	2.9	8.3
COc1ccc(-c2cc(C(=O)NCc3ccc(Cl)cc3)no2)cc1OC	i	-2.7	i	2.0	0.2	-6.5
CC(C)(C)c1cc(-c2csc(Nc3ccccc3)[n+]2Cc2ccc(C(=O)O)cc2)cc(C(C)(C)C)c1O	100*	-6.6	i	4.7	14.0	1.4
O=C(CSc1ccc2nnc(-c3cccnc3)n2n1)Nc1ccccc1F	x	x	x	-0.2	7.2	-1.1
Cc1cc(C(=O)CSc2nnc(-c3cccc(F)c3)n2N)c(C)n1Cc1ccc2c(c1)OCO2	100*	-4.0	i	-0.2	10.8	1.1
CCOc1cc(Br)ccc1S(=O)(=O)N1CC(C)OC(C)C1 (stereo unspecified)	i	1.1	i	-1.1	-2.9	0.9
Cc1ccc(NC(=O)CN(C)C(=O)CSc2nc3ccccc3c(=O)n2Cc2ccco2)cc1	100*	-3.5	i	-0.4	-0.1	-5.1
CCCCCCCCCCCCN1[C@@H](CC(=O)O)c2cc(F)ccc2S1(=O)=O	100*	-8.2	i	4.2	11.5	5.2
CC(C)(C)C(=O)Oc1cccc(Nc2ncnc3ccccc23)c1	25*	-3.9	i	-0.7	2.4	-2.5
